ChEMBL document CHEMBL1149345, “Pyrrolo[1,2-b][1,2,5]benzothiadiazepines (PBTDs): A new class of agents with high apoptotic activity in chronic myelogenous leukemia K562 cells and in cells from patients at onset and who were imatinib-resistant” (2006)
Active and inactive are the calls of the source. The rule behind the calls is not given here.

Columns and labels:
K562 [1] = assay: Apoptotic activity against human K562 cell line at 10 uM after 48 hrs; type: functional
Method in brief: (§1)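 K562 cells exposed at 10 µM for 8, 16, 24 and 48 h, run alongside imatinib reference and untreated control cells. Result is % apoptosis as mean ± SD of triplicate experiments. Morphology (chromatin condensation, micronuclei, vacuolization) checked by electron microscopy.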

K562 [2] = assay: Apoptotic activity against human K562 cell line at 10 uM after 24 hrs; type: functional; method in brief: as §1
K562 [3] = assay: Apoptotic activity against human K562 cell line at 10 uM after 8 hrs; type: functional; method in brief: as §1
K562 [4] = assay: Apoptotic activity against human K562 cell line at 10 uM after 16 hrs; type: functional; method in brief: as §1
Homo sapiens [5] = species: Homo sapiens; assay: Apoptotic activity against peripheral blood cells of CML affected human (27-83 yrs) at onset phase at 10 uM after 48 hrs; type: functional
Method in brief: (§2)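 Bone marrow or peripheral blood cells harvested from 12 consecutive CML patients at onset. Cells cultured in vitro and treated at 10 µM for 24 and 48 h. Read-out by DNA fragmentation assay as % apoptosis.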

Homo sapiens [6] = species: Homo sapiens; assay: Apoptotic activity against peripheral blood cells of imatinib-resistant CML affected human (38-70 yrs) at blast crisis phase at 10 uM after 48 hrs; type: functional
Method in brief: (§3)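 Peripheral blood cells taken from 2 CML patients in blast crisis that evolved under imatinib treatment. Cells cultured in vitro and exposed at 10 µM for 24 and 48 h. Apoptosis scored as % by DNA fragmentation assay.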

K562 [7] = assay: Decrease in procaspase 8 expression in human K562 cells by Western blot; type: functional, cell-based
Method in brief: (§4)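 Lysates of treated K562 cells taken after 24 h. Procaspase-8 and procaspase-9 immunoreactive bands assessed by Western blot.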

K562 [8] = assay: BCR-ABL inactivation-independent inhibition of […]-induced apoptosis in human K562 cell at 10 uM by Western blot; type: functional, cell-based
Homo sapiens [9] = species: Homo sapiens; assay: Apoptotic activity against peripheral blood cells of CML affected human (27-83 yrs) at onset phase at 10 uM after 24 hrs; type: functional; method in brief: as §2
Homo sapiens [10] = species: Homo sapiens; assay: Apoptotic activity against peripheral blood cells of imatinib-resistant CML affected human (38-70 yrs) at blast crisis phase at 10 uM after 24 hrs; type: functional; method in brief: as §3
K562 [11] = assay: Decrease in procaspase 9 expression in human K562 cells by Western blot; type: functional, cell-based; method in brief: as §4

SMILES | Activity (K562 [1]) | Activity (K562 [2]) | Activity (K562 [3]) | Activity (K562 [4]) | Activity (Homo sapiens [5]) | Activity (Homo sapiens [6]) | Activity (K562 [7]) | Activity (K562 [8]) | Activity (Homo sapiens [9]) | Activity (Homo sapiens [10]) | Activity (K562 [11])
CCOC(=O)[C@H]1c2cccn2S(=O)(=O)c2ccccc2N1C(=O)c1ccc(C)cc1 | 81.8% | 67.6% | 33.1% | 57.8% | – | – | – | – | – | – | –
CCOC(=O)[C@H]1Nc2ccccc2S(=O)(=O)n2cccc21 | 86.2% | 69% | 26.6% | 53.8% | – | – | – | – | – | – | –
CCOC(=O)[C@@H]1c2cccn2S(=O)(=O)c2ccccc2N1C(=O)c1ccc(C)cc1 | 86.2% | 71.6% | 38% | 63% | – | – | – | – | – | – | –
CCOC(=O)[C@@H]1Nc2ccccc2S(=O)(=O)n2cccc21 | 80.3% | 63.2% | 20.5% | 48.4% | – | – | – | – | – | – | –
CCOC(=O)C1c2cccn2S(=O)(=O)c2ccccc2N1C(=O)c1ccccc1 (racemic) | 89.6% | 80% | 45% | 66.6% | – | – | – | – | – | – | –
CCOC(=O)C1c2cccn2S(=O)(=O)c2ccccc2N1C(=O)c1ccc(Cl)cc1 (racemic) | 91.7% | 79.7% | 44.3% | 67% | – | – | – | – | – | – | –
O=S1(=O)c2ccccc2NC(CO)c2cccn21 (racemic) | 23% | 19.6% | 5.3% | 19.3% | – | – | – | – | – | – | –
CCOC(=O)CC1c2cccn2S(=O)(=O)c2ccccc2N1C(=O)c1ccc(C)cc1 (racemic) | 87.6% | 74.3% | 45% | 67.6% | – | – | – | – | – | – | –
O=C(O)CC1Nc2ccccc2S(=O)(=O)n2cccc21 (racemic) | 6.1% | 6.4% | 4.5% | 5.5% | – | – | – | – | – | – | –
CCOC(=O)CC1c2cccn2S(=O)(=O)c2ccccc2N1C(=O)c1ccc(F)cc1 (racemic) | 90.7% | 79% | 44.6% | 66.3% | – | – | – | – | – | – | –
CCOC(=O)CC1c2cccn2S(=O)(=O)c2ccccc2N1C(=O)c1cccc2ccccc12 (racemic) | 92.6% | 80% | 47% | 69% | – | – | – | – | – | – | –
CCOC(=O)CC1c2cccn2S(=O)(=O)c2ccccc2N1C(=O)c1ccc(Cl)cc1 (racemic) | 90% | 78% | 43% | 65.5% | – | – | – | – | – | – | –
CCOC(=O)CC1c2cccn2S(=O)(=O)c2ccccc2N1C(=O)c1ccccc1 (racemic) | 92.3% | 79.5% | 45.3% | 68% | – | – | – | – | – | – | –
O=C(O)C1Nc2ccccc2S(=O)(=O)n2cccc21 (racemic) | 6.2% | 6.8% | 4.8% | 5.7% | – | – | – | – | – | – | –
CCOC(=O)CC1Nc2ccccc2S(=O)(=O)n2cccc21 (racemic) | 88.3% | 72% | 29.3% | 53% | – | – | – | – | – | – | –
CCOC(=O)C1c2cccn2S(=O)(=O)c2ccccc2N1C(=O)c1ccc(C)cc1 (racemic) | 91.7% | 79.6% | 45.6% | 67.6% | 78% | 78% | inactive | Active | 55% | 55% | –
CCOC(=O)C1c2cccn2S(=O)(=O)c2ccccc2N1C(=O)c1ccc(F)cc1 (racemic) | 92% | 81% | 45.3% | 67.6% | – | – | – | – | – | – | –
CCOC(=O)C1c2cccn2S(=O)(=O)c2ccccc2N1C(=O)c1cccc2ccccc12 (racemic) | 87.6% | 77% | 43.7% | 66% | – | – | – | – | – | – | –
CCOC(=O)C1Nc2ccccc2S(=O)(=O)n2cccc21 (racemic) | 89.7% | 76.3% | 34% | 61.3% | 70% | 60% | Active | Active | 50% | 40% | inactive
Cc1ccc(NC(=O)c2ccc(CN3CCN(C)CC3)cc2)cc1Nc1nccc(-c2cccnc2)n1 [IMATINIB] | 71.2% | 71% | 66.7% | 70% | – | – | – | – | – | – | –
